Results taken from ChEMBL document CHEMBL1155856, “Synthesis and anti-inflammatory activity of 2-(2-aroylaroxy)-4,6-dimethoxy pyrimidines” (Bioorg Med Chem Lett, 2008).
Active and inactive are the calls of the source. The rule behind the calls is not given here.

Columns and labels:
Rattus norvegicus [1] = test: Toxicity in albino rat with hyperemia assessed as ulcerogenic activity at 400 mg/kg, po after 5 hrs; type: organism-based; parameters: dose 400 mg/kg, route oral; settings: in vivo
How it was run: (§1)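 Groups of 10 rats (200–230 g) fasted 24 h, then given an oral dose of test compound; controls undosed. Killed 5 h after dosing. Stomach and small intestine examined under microscope for hyperaemia, epithelial shedding, petechiae, frank haemorrhage, and erosion or discrete ulceration with or without perforation; scored as % of animals affected.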

[2] = target: Phospholipase A2 (Rattus norvegicus) (UniProt P04055); test: Inhibition of rat PLA2 using [14C]oleate labeled autoclaved Escherichia coli at 10 ug
Chain of Phospholipase A2 (Rattus norvegicus) (P04055 whole entry): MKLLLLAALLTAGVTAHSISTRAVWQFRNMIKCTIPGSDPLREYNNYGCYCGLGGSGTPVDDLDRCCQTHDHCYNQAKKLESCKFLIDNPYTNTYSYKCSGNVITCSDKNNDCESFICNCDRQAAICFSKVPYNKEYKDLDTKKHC
How it was run: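 Enzyme amount set for 10–15% hydrolysis over 60 min at 37 °C. Stopped with 2.0 N HCl plus fatty-acid-free BSA, centrifuged at 20,000g for 5 min. Released [14C]oleic acid in the supernatant counted by liquid scintillation.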

Rattus norvegicus [3] = test: Toxicity in albino rat assessed as ulcerogenic activity at 400 mg/kg, po after 5 hrs; type: organism-based; parameters: dose 400 mg/kg, route oral; settings: in vivo; how it was run: as §1
[4] = Toxicity in po dosed albino mouse; type: organism-based; settings: in vivo, read-out: ALD50
How it was run: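 Albino mice (25–30 g), in groups of 10, were given test compound at several dose levels. Percent mortality in each group was recorded 24 h after dosing. The approximate 50% lethal dose (ALD50) was calculated by Smith's method.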

Rattus norvegicus [5] = test: Toxicity in albino rat assessed as ulcerogenic activity at 100 mg/kg, po after 5 hrs; type: organism-based; parameters: dose 100 mg/kg, route oral; settings: in vivo; how it was run: as §1
Rattus norvegicus [6] = test: Antiinflammatory activity against carrageenan-induced acute paw edema in albino rat assessed as reduction of edema at 20 mg/kg, po after 3 hrs relative to control; type: functional
How it was run: (§2)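 Groups of five rats (125–160 g) dosed with test compound; 30 min later 0.2 mL of 1% carrageenan in 0.9% NaCl injected subcutaneously into the plantar aponeurosis of the hind paw. Paw volume read by water plethysmometer at baseline and at 3 h. Mean increase compared with carrageenan-only control group (five rats); % inhibition = (1 − Gt/Gc) × 100.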

Rattus norvegicus [7] = test: Toxicity in albino rat with hyperemia assessed as ulcerogenic activity at 100 mg/kg, po after 5 hrs; type: organism-based; parameters: dose 100 mg/kg, route oral; settings: in vivo; how it was run: as §1
Oryctolagus cuniculus = organism: Oryctolagus cuniculus; test: Inhibition of rabbit distal colon cyclooxygenase at 10 uM
How it was run: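 Microsomal fraction from rabbit distal colon mucosa, homogenized and washed in 0.1 M Tris pH 8.0, used fresh. Preincubated with test agent 10 min at 37 °C in Tris-HCl pH 8.0 with 2 mM reduced glutathione, 5 mM L-tryptophan and 1 µM hematin. Then 20 µM arachidonic acid with trace [1-14C]arachidonate added, 5 min at 37 °C. Stopped with cold ether/methanol/0.2 M citric acid. PGE2 separated by RP-HPLC and counted by scintillation; inhibition vs paired controls.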

Rattus norvegicus [8] = test: Antiinflammatory activity against carrageenan-induced acute paw edema in albino rat assessed as reduction of edema at 80 mg/kg, po after 3 hrs relative to control; type: functional; how it was run: as §2
Rattus norvegicus [9] = test: Toxicity in albino rat assessed as ulcerogenic activity at 200 mg/kg, po after 5 hrs; type: organism-based; parameters: dose 200 mg/kg, route oral; settings: in vivo; how it was run: as §1
Rattus norvegicus [10] = test: Antiinflammatory activity against carrageenan-induced acute paw edema in albino rat assessed as reduction of edema at 40 mg/kg, po after 3 hrs relative to control; type: functional; how it was run: as §2
Rattus norvegicus [11] = test: Antiinflammatory activity against carrageenan-induced acute paw edema in po dosed albino rat assessed as reduction of edema; type: functional; how it was run: as §2
Rattus norvegicus [12] = test: Toxicity in albino rat with hyperemia assessed as ulcerogenic activity at 200 mg/kg, po after 5 hrs; type: organism-based; parameters: dose 200 mg/kg, route oral; settings: in vivo; how it was run: as §1

## COc1cc(OC)nc(Oc2ccc(F)cc2C(=O)c2ccc(Cl)cc2)n1
Rattus norvegicus [1]
  Activity: 90%
[2]
  inhibition: 60%
Rattus norvegicus [3]
  Activity: 12%
[4]
  LD50: > 1000 mg/kg
Rattus norvegicus [5]
  Activity: 10%
Rattus norvegicus [6]
  inhibition in vivo at 20 mg/kg: 29.9%
Rattus norvegicus [7]
  Activity: 30%
Oryctolagus cuniculus
  Activity: inactive
Rattus norvegicus [8]
  inhibition in vivo at 80 mg/kg: 88.6%
Rattus norvegicus [9]
  Activity: 20%
Rattus norvegicus [10]
  inhibition in vivo at 40 mg/kg: 48.6%
Rattus norvegicus [11]
  ED50: 51.2 mg/kg
Rattus norvegicus [12]
  Activity: 60%

## COc1cc(OC)nc(Oc2ccc(C)cc2C(=O)c2ccc(C)cc2)n1
Rattus norvegicus [1]
  Activity: 100%
[2]
  inhibition: 10%
Rattus norvegicus [3]
  Activity: 40%
[4]
  LD50: > 1000 mg/kg
Rattus norvegicus [5]
  Activity: 20%
Rattus norvegicus [6]
  inhibition in vivo at 20 mg/kg: 20.2%
Rattus norvegicus [7]
  Activity: 50%
Oryctolagus cuniculus
  inhibition: 87%
Rattus norvegicus [8]
  inhibition in vivo at 80 mg/kg: 55.3%
Rattus norvegicus [9]
  Activity: 30%
Rattus norvegicus [10]
  inhibition in vivo at 40 mg/kg: 45.8%
Rattus norvegicus [11]
  ED50: 60.2 mg/kg
Rattus norvegicus [12]
  Activity: 70%

## COc1cc(OC)nc(Oc2ccc(Cl)cc2C(=O)c2ccc(Cl)cc2)n1
Rattus norvegicus [1]
  Activity: 100%
[2]
  inhibition: 40%
Rattus norvegicus [3]
  Activity: 40%
[4]
  LD50: > 1000 mg/kg
Rattus norvegicus [5]
  Activity: 10%
Rattus norvegicus [6]
  inhibition in vivo at 20 mg/kg: 13.4%
Rattus norvegicus [7]
  Activity: 40%
Oryctolagus cuniculus
  inhibition: 20%
Rattus norvegicus [8]
  inhibition in vivo at 80 mg/kg: 58.7%
Rattus norvegicus [9]
  Activity: 20%
Rattus norvegicus [10]
  inhibition in vivo at 40 mg/kg: 29.5%
Rattus norvegicus [11]
  ED50: 78.3 mg/kg
Rattus norvegicus [12]
  Activity: 60%

## CCCCC1C(=O)N(c2ccccc2)N(c2ccccc2)C1=O [PHENYLBUTAZONE]
Rattus norvegicus [1]
  Activity: 90%
[2]
  inhibition: 85%
Rattus norvegicus [3]
  Activity: 90%
Rattus norvegicus [5]
  Activity: 30%
Rattus norvegicus [6]
  inhibition in vivo at 20 mg/kg: 29.6%
Rattus norvegicus [7]
  Activity: 30%
Oryctolagus cuniculus
  inhibition: 89%
Rattus norvegicus [8]
  inhibition in vivo at 80 mg/kg: 51.9%
Rattus norvegicus [9]
  Activity: 60%
Rattus norvegicus [10]
  inhibition in vivo at 40 mg/kg: 34.1%
Rattus norvegicus [12]
  Activity: 60%

## COc1cc(OC)nc(Oc2ccc(Br)cc2C(=O)c2ccc(Cl)cc2)n1
Rattus norvegicus [1]
  Activity: 90%
[2]
  inhibition: 30%
Rattus norvegicus [3]
  Activity: 15%
[4]
  LD50: > 1000 mg/kg
Rattus norvegicus [5]
  Activity: 5%
Rattus norvegicus [6]
  inhibition in vivo at 20 mg/kg: 13.7%
Rattus norvegicus [7]
  Activity: 50%
Oryctolagus cuniculus
  inhibition: 70%
Rattus norvegicus [8]
  inhibition in vivo at 80 mg/kg: 57.7%
Rattus norvegicus [9]
  Activity: 10%
Rattus norvegicus [10]
  inhibition in vivo at 40 mg/kg: 33.2%
Rattus norvegicus [11]
  ED50: 77.2 mg/kg
Rattus norvegicus [12]
  Activity: 70%

## CC(=O)Oc1ccccc1C(=O)O [ASPIRIN]
Rattus norvegicus [1]
  Activity: 90%
[2]
  inhibition: 90%
Rattus norvegicus [3]
  Activity: 90%
Rattus norvegicus [5]
  Activity: 80%
Rattus norvegicus [6]
  inhibition in vivo at 20 mg/kg: 29.9%
Rattus norvegicus [7]
  Activity: 30%
Oryctolagus cuniculus
  inhibition: 99%
Rattus norvegicus [8]
  inhibition in vivo at 80 mg/kg: 61.4%
Rattus norvegicus [9]
  Activity: 90%
Rattus norvegicus [10]
  inhibition in vivo at 40 mg/kg: 38.8%
Rattus norvegicus [12]
  Activity: 60%

## COc1cc(OC)nc(Oc2ccc(C)cc2C(=O)c2ccc(Cl)cc2)n1
Rattus norvegicus [1]
  Activity: 60%
[2]
  inhibition: 80%
Rattus norvegicus [3]
  Activity: 80%
[4]
  LD50: > 1000 mg/kg
Rattus norvegicus [5]
  Activity: 40%
Rattus norvegicus [6]
  inhibition in vivo at 20 mg/kg: 11.5%
Rattus norvegicus [7]
  Activity: 20%
Oryctolagus cuniculus
  Activity: inactive
Rattus norvegicus [8]
  inhibition in vivo at 80 mg/kg: 45.5%
Rattus norvegicus [9]
  Activity: 50%
Rattus norvegicus [10]
  inhibition in vivo at 40 mg/kg: 21.5%
Rattus norvegicus [11]
  ED50: 77.5 mg/kg
Rattus norvegicus [12]
  Activity: 40%

## COc1cc(OC)nc(Oc2ccc(F)cc2C(=O)c2ccc(C)cc2)n1
Rattus norvegicus [1]
  Activity: 100%
[2]
  inhibition: 20%
Rattus norvegicus [3]
  Activity: 40%
[4]
  LD50: > 1000 mg/kg
Rattus norvegicus [5]
  Activity: 10%
Rattus norvegicus [6]
  inhibition in vivo at 20 mg/kg: 19.4%
Rattus norvegicus [7]
  Activity: 70%
Oryctolagus cuniculus
  inhibition: 40%
Rattus norvegicus [8]
  inhibition in vivo at 80 mg/kg: 58.2%
Rattus norvegicus [9]
  Activity: 20%
Rattus norvegicus [10]
  inhibition in vivo at 40 mg/kg: 29.1%
Rattus norvegicus [11]
  ED50: 62.5 mg/kg
Rattus norvegicus [12]
  Activity: 90%
